Data from ChEMBL document CHEMBL5104156, “Development of subtype-selective covalent ligands for the adenosine A2B receptor by tuning the reactive group” (RSC Med Chem, 2022).
Activity calls are given as the source filed them. The rule behind the calls is not given here.

Tests used:
Type in all cases: cell membranes
[1] = target: Adenosine receptor A2a (Homo sapiens) (UniProt P29274); assay: Displacement of [3H]ZM241385 from human adenosine A2A receptor expressed in HEK293 cell membrane at 1 uM preincubated for 4 hrs followed by [3H]ZM241385 addition and measured after 0.5 hrs by radioligand displacement assay; settings: time 4.5 hrs
Adenosine receptor A2b [2] = target: T1, Adenosine receptor A2b (Homo sapiens, UniProt P29275); assay: Displacement of [3H]PSB-603 from human adenosine A2B receptor expressed in CHO cell membrane and measured after 0.5 hrs by radioligand displacement assay
T1 sequence (P29275 whole entry): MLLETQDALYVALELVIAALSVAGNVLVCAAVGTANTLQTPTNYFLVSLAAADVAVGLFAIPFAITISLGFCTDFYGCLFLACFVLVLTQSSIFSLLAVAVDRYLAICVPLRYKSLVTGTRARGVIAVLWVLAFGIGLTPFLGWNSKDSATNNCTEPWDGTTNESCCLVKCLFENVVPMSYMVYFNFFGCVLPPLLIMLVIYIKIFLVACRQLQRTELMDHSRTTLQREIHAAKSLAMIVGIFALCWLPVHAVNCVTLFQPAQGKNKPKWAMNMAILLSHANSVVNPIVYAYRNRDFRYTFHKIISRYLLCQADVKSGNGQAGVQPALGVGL

[3] = target: T2, Adenosine receptor A3 (Homo sapiens) (UniProt P0DMS8); assay: Displacement of [3H]PSB-11 from human adenosine A3 receptor expressed in CHO cell membrane at 1 uM and measured after 0.5 hrs by radioligand displacement assay
T2 sequence (whole entry): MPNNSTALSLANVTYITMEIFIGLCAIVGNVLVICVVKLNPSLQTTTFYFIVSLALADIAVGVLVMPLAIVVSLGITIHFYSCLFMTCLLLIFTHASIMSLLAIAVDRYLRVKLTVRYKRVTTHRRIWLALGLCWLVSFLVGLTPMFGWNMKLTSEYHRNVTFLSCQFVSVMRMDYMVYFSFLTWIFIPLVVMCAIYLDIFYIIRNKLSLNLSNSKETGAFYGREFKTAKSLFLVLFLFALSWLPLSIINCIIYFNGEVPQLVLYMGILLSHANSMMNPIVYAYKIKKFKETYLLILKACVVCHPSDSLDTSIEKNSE

[4] = target: T3, Adenosine receptor A2b (Homo sapiens) (UniProt P29275); assay: Ratio of Ki for displacement of [3H]PSB-603 from human adenosine A2B receptor expressed in CHO cell membrane to Ki for displacement of [3H]PSB-603 from human adenosine A2B receptor expressed in CHO cell membrane preincubated for 4hrs
T3 sequence (whole entry): T1 sequence (P29275 whole entry)
Summary of the method: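 CHO-spap-hA2BAR membranes (30 µg protein) in 50 mM Tris-HCl pH 7.4 with 0.1% CHAPS. Nonspecific binding was set with 10 µM ZM241385. Filtration was followed by scintillation counting.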

[5] = target: Adenosine receptor A2a (Homo sapiens) (UniProt P29274); assay: Displacement of [3H]ZM241385 from human adenosine A2A receptor expressed in HEK293 cell membrane at 1 uM and measured after 0.5 hrs by radioligand displacement assay
[6] = target: T2, Adenosine receptor A3 (Homo sapiens); assay: Displacement of [3H]PSB-11 from human adenosine A3 receptor expressed in CHO cell membrane at 1 uM preincubated for 4 hrs followed by [3H]PSB-11 addition and measured after 0.5 hrs by radioligand displacement assay; settings: time 4.5 hrs
[7] = target: T4, Adenosine receptor A1 (Homo sapiens) (UniProt P30542); assay: Displacement of [3H]DPCPX from human adenosine A1 receptor expressed in CHO cell membrane at 1 uM and measured after 0.5 hrs by radioligand displacement assay
T4 sequence (whole entry): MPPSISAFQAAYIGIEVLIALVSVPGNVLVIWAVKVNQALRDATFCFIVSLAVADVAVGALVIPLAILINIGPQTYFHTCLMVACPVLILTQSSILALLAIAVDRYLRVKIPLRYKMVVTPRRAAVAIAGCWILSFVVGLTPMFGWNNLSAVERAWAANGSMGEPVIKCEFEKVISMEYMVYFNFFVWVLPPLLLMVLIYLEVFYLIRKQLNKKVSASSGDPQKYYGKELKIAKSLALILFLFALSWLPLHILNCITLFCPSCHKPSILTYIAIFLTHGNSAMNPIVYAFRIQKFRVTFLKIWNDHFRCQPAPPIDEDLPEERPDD

Adenosine receptor A2b [8] = target: T1, Adenosine receptor A2b; assay: Displacement of [3H]PSB-603 from human adenosine A2B receptor expressed in CHO cell membrane preincubated for 4 hrs followed by [3H]PSB-603 addition and measured after 0.5 hrs by radioligand displacement assay
[9] = target: T4, Adenosine receptor A1 (Homo sapiens); assay: Displacement of [3H]DPCPX from human adenosine A1 receptor expressed in CHO cell membrane at 1 uM preincubated for 4 hrs followed by [3H]DPCPX addition and measured after 0.5 hrs by radioligand displacement assay; settings: time 4.5 hrs
[10] = target: T3, Adenosine receptor A2b (Homo sapiens); assay: Displacement of [3H]PSB-603 from human adenosine A2B receptor expressed in CHO cell membrane assessed as covalent adduct formation at 1 uM preincubated followed by 4 times washing treatment and then with [3H]PSB-603 exposure by radioligand displacement assay
Summary of the method: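 CHO-spap-hA2BAR membranes (80 µg protein) were shaken 2 h at 25 °C with ligand, added as a 1 µM solution, in 0.1% CHAPS/50 mM Tris-HCl pH 7.4. The washed set was pelleted, resuspended and shaken 10 min at 25 °C, repeated three times; an unwashed set was kept for comparison. Both sets then had [3H]PSB-603 (1.5 nM solution) added for 2 h at 25 °C, with nonspecific binding set by 10 µM ZM241385. Filtration, then scintillation counting.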

Chain of Adenosine receptor A2a (Homo sapiens) (P29274 whole entry): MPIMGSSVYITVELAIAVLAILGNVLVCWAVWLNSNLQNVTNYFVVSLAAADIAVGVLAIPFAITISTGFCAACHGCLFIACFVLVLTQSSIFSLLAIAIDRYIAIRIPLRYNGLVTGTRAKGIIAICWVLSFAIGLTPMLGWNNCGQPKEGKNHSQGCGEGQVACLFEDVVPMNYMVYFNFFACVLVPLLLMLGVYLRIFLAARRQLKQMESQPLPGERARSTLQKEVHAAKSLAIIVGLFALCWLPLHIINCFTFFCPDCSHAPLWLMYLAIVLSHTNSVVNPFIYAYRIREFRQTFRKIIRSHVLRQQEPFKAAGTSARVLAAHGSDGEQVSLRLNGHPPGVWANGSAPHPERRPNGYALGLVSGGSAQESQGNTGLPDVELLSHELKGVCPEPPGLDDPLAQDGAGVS

SMILES | Activity [1] [%] | Ki (Adenosine receptor A2b [2]) [nM] | Activity [3] [%] | Ratio Ki [4] | Activity [5] [%] | Activity [6] [%] | Activity [7] [%] | Ki (Adenosine receptor A2b [8]) [nM] | Activity [9] [%] | Activity [10]
CCCn1c(=O)c2[nH]c(-c3ccc(OS(=O)(=O)F)cc3)nc2n(CCC)c1=O | 69 | 49 | 47 | 1 | 63 | 49 | 79 | 51.3 | 85 | –
CCCn1c(=O)[nH]c2nc(-c3cccc(N=C=S)c3)[nH]c2c1=O | 6 | 110 | 58 | 74.3 | 0 | 95 | 7 | 2.82 | 16 | –
CCCn1c(=O)[nH]c2nc(-c3ccc(S(=O)(=O)F)cc3)[nH]c2c1=O | 43 | 7.94 | 7 | 12.1 | 52 | 9 | 29 | 0.676 | 41 | Active
CCCn1c(=O)c2[nH]c(-c3ccc(S(=O)(=O)F)cc3)nc2n(CCC)c1=O | 55 | 60.3 | 12 | 27.3 | 54 | 5 | 61 | 2.4 | 69 | –
CCCn1c(=O)c2[nH]c(-c3cccc(S(=O)(=O)F)c3)nc2n(CCC)c1=O | 23 | 955 | 30 | 7.1 | 19 | 43 | 52 | 158 | 61 | –
CCCn1c(=O)c2[nH]c(-c3cccc(N=C=S)c3)nc2n(CCC)c1=O | 34 | 617 | 89 | 19.3 | 47 | 100 | 73 | 49 | 96 | –
CCCn1c(=O)[nH]c2nc(-c3ccc(OS(=O)(=O)F)cc3)[nH]c2c1=O | 24 | 11.7 | 8 | 2.2 | 35 | 8 | 17 | 5.5 | 12 | Active
CCCn1c(=O)c2[nH]c(-c3cccc(OS(=O)(=O)F)c3)nc2n(CCC)c1=O | 12 | 562 | 64 | 1.2 | 13 | 58 | 76 | 525 | 77 | –
CCCn1c(=O)[nH]c2nc(-c3cccc(S(=O)(=O)F)c3)[nH]c2c1=O | 6 | 132 | 14 | 10.2 | 20 | 10 | 6 | 13.2 | 36 | –
CCCn1c(=O)c2[nH]c(-c3ccc(N=C=S)cc3)nc2n(CCC)c1=O | 39 | 24 | 48 | 7.7 | 40 | 96 | 77 | 3.24 | 92 | –
CCCn1c(=O)[nH]c2nc(-c3ccc(N=C=S)cc3)[nH]c2c1=O | 27 | 2.14 | 15 | 3.4 | 25 | 66 | 51 | 0.661 | 97 | –
CCCn1c(=O)[nH]c2nc(-c3cccc(OS(=O)(=O)F)c3)[nH]c2c1=O | 0 | 141 | 14 | 1.6 | 2 | 5 | 6 | 70.8 | 1 | –
